Compound activity: PubChem BioAssay, several laboratories
Shown are actives, neighbours in structure and some others; about 1.9% of the full set was active somewhere.
Hck-Nef inh = human Hck-Nef kinase inhibition. AID 463187. actives 0.68% (n = 220,000). inhibition, % at 20 µM. P08631. Recombinant Hck-YEEI plus Nef, Z-Lyte FRET kinase assay;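 active = Hck-Nef kinase inhibition above about 50%, limit read from the data; inactive = inhibition below that limit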
RanGTP-Imp inh = inhibitors of RanGTP-importin-beta interaction, primary screen, biochemical, FRET, CFP-Ran, YFP-importin-beta, homogeneous | cell-free CFP-Ran/YFP-importin-beta FRET ratio | inhibition, % (concentration not given with the values) | actives 1.1% (n = 300,000);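 active = more than half of the replicate wells show a fall in the fluorescence ratio signal beyond about 16%, limit read from the data, passing the limit was not always enough; inconclusive = exactly half of the replicate wells pass the set limit; inactive = fewer than half of replicates pass the limit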
Runt-CBFb FRET = Runt domain-CBFb interaction inhibition; AID 1496; Cerulean-Runt/Venus-CBFb FRET ratio 530/480, 1 h; inhibition, % at 20 µM; actives 0.46% (n = 220,000);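 active = inhibition over about 50% at 20 µM in the single-dose screen, limit read from the data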
Target sequence (Q01196 whole entry, looked up, the tested form may be a part): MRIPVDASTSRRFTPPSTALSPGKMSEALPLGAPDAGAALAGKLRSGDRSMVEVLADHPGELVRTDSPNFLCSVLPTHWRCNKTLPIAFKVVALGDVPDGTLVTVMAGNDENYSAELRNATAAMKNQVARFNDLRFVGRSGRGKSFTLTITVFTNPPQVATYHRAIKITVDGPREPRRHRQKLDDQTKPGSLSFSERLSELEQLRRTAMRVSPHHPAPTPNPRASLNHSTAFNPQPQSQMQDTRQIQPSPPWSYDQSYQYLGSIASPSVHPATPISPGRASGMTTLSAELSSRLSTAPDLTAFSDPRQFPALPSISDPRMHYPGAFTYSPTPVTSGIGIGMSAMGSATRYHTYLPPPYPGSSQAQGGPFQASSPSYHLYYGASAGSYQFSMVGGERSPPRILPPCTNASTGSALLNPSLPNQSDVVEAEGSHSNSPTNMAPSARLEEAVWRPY
Target sequence (Q13951 whole entry, looked up, the tested form may be a part): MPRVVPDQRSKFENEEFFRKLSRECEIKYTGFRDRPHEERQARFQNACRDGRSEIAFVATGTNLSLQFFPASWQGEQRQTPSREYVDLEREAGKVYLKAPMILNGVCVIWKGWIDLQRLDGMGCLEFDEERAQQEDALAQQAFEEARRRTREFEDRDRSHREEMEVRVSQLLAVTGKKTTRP
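Assay system: Cerulean-Runt domain / Medium: Tris 50 mM pH 7.5, KCl, K2SO4, 0.01% BSA / Timing: protein complex preformed 1 h, compound exposure 1 h, room temperature, dark / Measured by: FRET, excitation 422 nm, emission at 530 and 480 nm / Evaluation: loss of energy transfer signal / Control set: 5 µM unlabeled CBFb as full-inhibition high control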
Tb hexokinase = T. brucei hexokinase 1 inhibition; recombinant TbHK1, G6PDH-coupled NADH A340; inhibition, % at 10 µM; actives 0.11% (n = 220,000); AID 1430;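 active = inhibition of 50% or more in the single-dose primary screen; inactive = inhibition below 50%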
Runt-SMMHC FRET = Runt domain-CBFb-SMMHC interaction inhibition | inhibition, % at 20 µM | Cerulean-Runt/Venus-CBFb-SMMHC FRET ratio 530/480, 1 h | actives 0.74% (n = 220,000) | Q01196+Q13951 | AID 1434;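 active = mean inhibition across duplicate retests at 20 µM reaching about 50%, limit read from the data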;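 note: inhibitors lower the FRET ratio by blocking Runt binding to CBFb-SMMHC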
Numbers stand for hits; . = inactive; ? = inconclusive; / = no result given.

SMILES	Hck-Nef inh	RanGTP-Imp inh	Runt-CBFb FRET	Tb hexokinase	Runt-SMMHC FRET
Cn1cccc1/C=C1\C(=O)NC(=O)N(Cc2ccco2)C1=O	.	.	.	.	.
CCOc1cc2c(cc1OCC)-n1cccc1C(c1ccc(OC(F)F)cc1)NC2 (stereo not drawn)	/	.	/	/	/
O=C(O)CN1C(=O)CN=C(c2ccccn2)c2cc(Cl)ccc21	.	.	.	.	.
Cc1ccc(/C=C2/C(=O)NC(=O)N(Cc3ccc(F)cc3)C2=O)o1	.	.	.	.	.
O=C(NCC(c1cccnc1)N1CCOCC1)Oc1ccccc1 (stereo not drawn)	.	?	.	.	.
CCCCn1c(O)c(/C=N/NC(=O)c2ccncc2)c(=O)[nH]c1=S	.	.	62	.	82
O=C(O)CCC(=O)NCCC1=c2ccccc2=N/C1=C\c1c(O)n(Cc2ccc(F)cc2)c(=S)[nH]c1=O	.	.	.	.	58
COc1ccc(/C=C2/C(=O)NC(=O)N(Cc3ccco3)C2=O)cc1	57	.	.	.	.
Cc1cc(N2C(=O)C3CCCN3C2c2ccccc2)no1 (stereo not drawn)	.	.	.	.	.
Nc1c(C(=O)NC2CCCC2)c2nc3ccccc3nc2n1CC1CCCO1 (stereo not drawn)	.	97	.	.	82
CC(C)OCCCNC(=O)c1c(N)n(Cc2cccs2)c2nc3ccccc3nc12	.	80	.	.	81
N#Cc1c(Cl)nc(Cl)c2c1CCN(Cc1ccccc1)C2	.	.	.	.	61
COc1cc(O)c(C(=O)O)c(-c2cc(O)c(O)cc2C)c1	.	.	.	.	58
CCOC(=O)C(O)(c1ccc(N=c2ccccn2C)cc1)C(F)(F)F (stereo not drawn)	.	.	.	.	.
CCCCN1C(=O)NC(=O)/C(=C/c2cnc(SC)nc2)C1=O	.	.	.	.	.
CN(C)/C=C1/C(=O)NC(=O)N(CCNc2ncc(C(F)(F)F)cc2Cl)C1=O	154	.	.	.	.
COc1cc(OC)cc(-n2nc(C(=O)N3CCC4(CC3)OCCO4)c3ccccc3c2=O)c1	.	/	.	.	.
COCCNC(=O)c1c(NC(=O)c2ccc(Br)o2)n(Cc2ccccc2)c2nc3ccccc3nc12	.	58	.	.	/
O=C1Nc2cc(C(=O)N3CCC4(CC3)OCCO4)ccc2NC1CSCc1cccc(F)c1 (stereo not drawn)	/	.	/	/	/
O=C(NC(C(Cl)Cl)N1CCOCC1)c1ccccc1 (stereo not drawn)	.	22	.	.	.
COc1ccc(CN2C(=O)NC(=O)/C(=C/c3ccc([N+](=O)[O-])o3)C2=O)cc1	142	/	/	.	.
CCCCCn1c(=O)c(C(=O)NCc2ccco2)c(O)c2ccccc21	.	.	.	.	.
O=C(N/N=C/c1c(O)n(Cc2ccc(F)cc2)c(=O)[nH]c1=O)c1ccccc1	.	.	.	.	.
Cc1ccc(-n2c(O)c(/C=N/NC(=O)c3ccncc3)c(=O)[nH]c2=O)cc1	.	.	.	.	.
Cc1nn(-c2ccccc2)c(Cl)c1C1C(C#N)=C(N)Oc2c1c(=O)oc1ccccc21 (stereo not drawn)	.	.	.	.	.
SMILES	Hck-Nef inh	RanGTP-Imp inh	Runt-CBFb FRET	Tb hexokinase	Runt-SMMHC FRET
Cc1c(CC(=O)N2C[C@H]3C[C@@H](C2)c2cccc(=O)n2C3)c(=O)oc2c(C)c(O)ccc12	/	71	/	/	/
Cn1c(O)c(/C=N/NC(=O)c2ccncc2)c(=O)[nH]c1=S	.	.	.	.	71
O=C1NC(=O)N(Cc2ccccc2)C(=O)/C1=C/N1CCCc2ccccc21	.	30	.	.	.
Cc1ccc2cc(C=C(C#N)C#N)c(Cl)nc2c1	.	51	.	.	.
COc1ccc(C(CC(=O)N2CCC3(CC2)OCCO3)NS(=O)(=O)c2ccc(C)cc2)cc1 (stereo not drawn)	.	.	.	.	.
CCCCCn1c(NC(=O)c2ccco2)c(C(=O)OCC)c2nc3ccccc3nc21	.	79	.	.	102
CCOC(=O)c1c(NS(=O)(=O)c2ccccc2)n(CCCOC)c2nc3ccccc3nc12	.	106	.	.	.
CCN1C(=O)/C(=C\c2ccc([N+](=O)[O-])s2)C(=O)NC1=S	89	/	/	.	.
CC(=O)N1CCC(N2CCCC(C(=O)c3cccc(Cl)c3)C2)CC1 (stereo not drawn)	.	.	/	.	/
N[C@@H]1CCCC[C@H]1N.O=C(O)C(=O)O.[Pt]	/	.	/	/	/
COCCCNC(=O)c1c(NC(=O)c2ccco2)n(Cc2ccccc2)c2nc3ccccc3nc12	.	44	.	.	/
Cn1c(O)c(/C=N/NC(=O)c2ccncc2)c(=O)n(C)c1=S	.	.	.	.	81
O=C(N/N=C/c1c(O)n(-c2ccccc2)c(=O)[nH]c1=O)c1ccncc1	.	.	.	.	.
Cc1c(CC(=O)N2C[C@H]3C[C@@H](C2)c2cccc(=O)n2C3)c(=O)oc2cc(O)c(Cl)cc12	/	75	/	/	/
O=C1CN=C(c2ccccc2)c2cc(Br)ccc2N1	/	.	/	/	/
CC(C)CCn1c(N)c(C(=O)NCc2cccs2)c2nc3ccccc3nc21	.	50	.	.	.
Cc1cc(/C=C2\C(=O)NC(=O)N(c3cccc(F)c3)C2=O)c(C)n1-c1ccc(C(=O)O)c(Cl)c1	/	.	/	/	/
CCc1ccc(-c2nn(Cc3ccccc3)cc2C=O)cc1	.	.	.	.	.
Cc1ccc(N2C(=O)NC(=O)/C(=C/c3ccc(-c4ccc(C(=O)O)c(Cl)c4)o3)C2=O)cc1	52	.	.	.	.
C=CCN1C(=O)/C(=C/c2ccc(Br)s2)C(=O)NC1=S	/	.	/	/	/
Cc1cc(OCC(=O)Nc2c(C)n(C)n(-c3ccccc3)c2=O)c2c3c(c(=O)oc2c1)CCC3	/	/	.	/	.
COC(=O)c1cn(C(=O)c2cccc3ccccc23)c2ccccc12	.	.	.	.	.
COCCCn1c(-c2ccc(OC)cc2)cc(C(=O)NC2CCCCCCC2)c1C	.	.	.	.	.
CN1C[C@@H]2C[C@@H](c3cccn3-c3ccccn3)N3CCC[C@@]23C1=O	.	.	.	.	.
CCC(=NCc1ccco1)c1c(O)n(C2CCCCC2)c(=O)[nH]c1=O	.	.	.	.	102
COc1ccc(N=Cc2c(O)n(-c3ccc(C)cc3)c(=O)[nH]c2=O)cc1	.	.	.	.	64
Nc1ccccc1-[n+]1c(-c2ccccc2)cc(-c2ccccc2)cc1-c1ccccc1	.	41	.	.	.
CC(C)c1ccc(N2C(=O)NC(=O)/C(=C/c3cnc(-c4ccccc4)nc3)C2=O)cc1	.	.	.	.	.
Nc1c(C(=O)OCC2CCCO2)c2nc3ccccc3nc2n1Cc1cccs1 (stereo not drawn)	.	?	.	.	85
O=C1NC(=O)N(Cc2ccccc2)C(=O)/C1=C/c1cnc(-c2ccccc2)nc1	58	.	.	.	.
